Data: ChEMBL document CHEMBL1124177, “Synthesis, configuration, and evaluation of two conformationally restrained analogues of phencyclidine” (J Med Chem, 1988)

Experiments:
[1] = molecular target: Glutamate receptor ionotropic, NMDA 2C (Rattus norvegicus, UniProt Q00961); experiment: Binding affinity of compound against Phencyclidine receptor by displacement of [3H]TCP; details: read-out: Ki app
Method in brief: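 Membrane preparation incubated in triplicate with 2 nM [3H]TCP plus varying displacer levels in 5 mM Tris-HCl pH 7.4, 1 h, room temperature. Filtered on filters presoaked in 0.5% polyethylenimine, rinsed with Tris buffer, counted by liquid scintillation. Specific binding defined with 10 μM TCP. Mean ±SEM of at least three experiments.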

Rattus norvegicus [2] = experiment: The compound was tested for its stereotyped behavior after intracerebroventricular introduction in the rat; type: functional
Method in brief: (§1)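 Sprague–Dawley rats (~200 g), caged singly, adapted ≥1 h, each used once. Intracerebroventricular dosing. Scored on the Sturgeon PCP rating scale immediately, at 2.5 and 5 min, then every 5 min until back to control. Dose–response built from peak-effect ratings, ≥18 rats per curve. ED50 (nmol/rat) and confidence limits by computerized Finney assay.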

Rattus norvegicus [3] = experiment: The compound was tested for ataxia after intracerebroventricular introduction in the rat; type: functional; method in brief: as §1

Glutamate receptor ionotropic, NMDA 2C, sequence (Q00961 whole entry): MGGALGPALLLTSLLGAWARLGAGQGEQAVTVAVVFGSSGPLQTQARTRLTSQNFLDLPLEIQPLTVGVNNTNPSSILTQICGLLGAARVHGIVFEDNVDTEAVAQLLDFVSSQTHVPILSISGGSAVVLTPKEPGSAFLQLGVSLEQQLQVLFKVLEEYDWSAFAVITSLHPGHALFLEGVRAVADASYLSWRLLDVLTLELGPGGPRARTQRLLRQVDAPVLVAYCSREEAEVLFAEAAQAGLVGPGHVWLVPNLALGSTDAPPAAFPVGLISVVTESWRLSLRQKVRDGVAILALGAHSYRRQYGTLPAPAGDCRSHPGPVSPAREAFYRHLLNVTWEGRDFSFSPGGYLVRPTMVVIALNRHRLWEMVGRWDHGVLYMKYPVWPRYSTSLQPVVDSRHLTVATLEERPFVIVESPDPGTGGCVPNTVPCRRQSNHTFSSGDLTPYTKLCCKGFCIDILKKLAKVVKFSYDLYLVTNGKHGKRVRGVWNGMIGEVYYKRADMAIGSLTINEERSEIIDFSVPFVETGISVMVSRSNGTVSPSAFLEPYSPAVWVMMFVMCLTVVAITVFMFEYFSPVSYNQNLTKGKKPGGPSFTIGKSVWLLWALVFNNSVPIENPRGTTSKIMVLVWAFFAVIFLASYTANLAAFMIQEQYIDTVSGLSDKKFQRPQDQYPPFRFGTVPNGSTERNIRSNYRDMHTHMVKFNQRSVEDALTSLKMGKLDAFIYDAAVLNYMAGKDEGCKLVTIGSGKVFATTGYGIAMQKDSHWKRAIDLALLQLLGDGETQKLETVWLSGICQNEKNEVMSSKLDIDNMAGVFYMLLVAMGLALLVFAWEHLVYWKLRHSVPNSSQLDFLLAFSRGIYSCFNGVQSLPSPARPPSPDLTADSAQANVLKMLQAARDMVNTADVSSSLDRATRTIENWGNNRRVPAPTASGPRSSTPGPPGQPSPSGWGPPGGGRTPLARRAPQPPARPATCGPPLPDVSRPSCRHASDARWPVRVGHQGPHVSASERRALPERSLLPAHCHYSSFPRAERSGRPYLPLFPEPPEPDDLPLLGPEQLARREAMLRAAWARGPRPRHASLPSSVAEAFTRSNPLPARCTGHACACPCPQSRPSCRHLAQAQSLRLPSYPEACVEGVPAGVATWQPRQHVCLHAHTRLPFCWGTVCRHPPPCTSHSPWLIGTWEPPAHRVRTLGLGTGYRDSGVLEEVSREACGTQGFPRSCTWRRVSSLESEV

## c1ccc([C@@H](C2CC3CC3C2)N2CCCCC2)cc1 (some centres undefined)
[1]
  Ki: 680 nM
Rattus norvegicus [2]
  ED50: 310 nM
Rattus norvegicus [3]
  ED50: 300 nM

## c1ccc([C@H](C2CC3CC3C2)N2CCCCC2)cc1 (some centres undefined)
[1]
  Ki: 630 nM
Rattus norvegicus [2]
  ED50: 400 nM
Rattus norvegicus [3]
  ED50: 450 nM

## c1ccc(C2(N3CCCCC3)CCCCC2)cc1 [PHENCYCLIDINE]
[1]
  Ki: 91 nM
Rattus norvegicus [2]
  ED50: 150 nM
Rattus norvegicus [3]
  ED50: 210 nM
